Data published in publication PMC6605684 (The Journal of General Physiology, 2019).
Several values for one entry are separate records, joined by “and”; a condition that tells them apart may be missing. Identical values can stand only once. Entries after “also recorded” stand apart in the source; their conditions may differ.

Columns and labels:
WT zCFTR (zWT) = WT zCFTR (zWT) (Danio rerio, UniProt Q1LX78); assay: Inside-out patch-clamp of CFTR currents in transfected CHO cells; format: cell-based, zebrafish; conditions: EC50 for GLPG1837, dose–response
Summary of the method: (§1)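 CFTR construct and GFP plasmid cotransfected into CHO cells, held at 27°C for 2–6 d. Inside-out patches at room temperature, −30 mV, NMDG-Cl solutions at pH 7.4. Channels preactivated with 25 IU PKA plus 2 mM MgATP, then test compound (max 40 µM) applied in 2 mM ATP. ATP-subtracted steady-state currents normalized to the 3 µM response in the same patch. Hill fit with base 0 and maximum 1; EC50 ± SD of fit; 3–7 patches per point.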

S1141K/G551D-CFTR = S1141K/G551D-CFTR (Homo sapiens, UniProt P13569, G551D/S1141K); assay: as above; format: cell-based
Summary of the method: as §1

S263A-CFTR = S263A-CFTR (Homo sapiens, UniProt P13569, S263A); assay: as above; format: cell-based
Summary of the method: as §1

S364A-CFTR = S364A-CFTR (Homo sapiens, UniProt P13569, S364A); assay: as above; format: cell-based
Summary of the method: as §1

D924A-CFTR = D924A-CFTR (Homo sapiens, UniProt P13569, D924A); assay: Inside-out patch-clamp of CFTR currents in transfected CHO cells; format: cell-based
Summary of the method: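 No macroscopic currents were obtained, so single-channel recordings were used: less plasmid, recorded within 2 d, 4–5 MΩ pipettes, patch held at −50 mV. Channels activated with PKA plus ATP, then PKA removed in 2 mM ATP. Activity at 3 and 20 µM test compound compared with basal activity in 2 mM ATP.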

F236A-CFTR = F236A-CFTR (Homo sapiens, UniProt P13569, F236A); assay: Inside-out patch-clamp of CFTR currents in transfected CHO cells; format: cell-based
Summary of the method: as §1

F931A-CFTR = F931A-CFTR (Homo sapiens, UniProt P13569, F931A); assay: as above; format: cell-based
Summary of the method: as §1

Y304T-CFTR = Y304T-CFTR (Homo sapiens, UniProt P13569, Y304T); assay: Inside-out patch-clamp of CFTR currents in transfected CHO cells; format: cell-based
Y304T-CFTR, sequence (P13569 whole entry Y304T, the tested form may be a part): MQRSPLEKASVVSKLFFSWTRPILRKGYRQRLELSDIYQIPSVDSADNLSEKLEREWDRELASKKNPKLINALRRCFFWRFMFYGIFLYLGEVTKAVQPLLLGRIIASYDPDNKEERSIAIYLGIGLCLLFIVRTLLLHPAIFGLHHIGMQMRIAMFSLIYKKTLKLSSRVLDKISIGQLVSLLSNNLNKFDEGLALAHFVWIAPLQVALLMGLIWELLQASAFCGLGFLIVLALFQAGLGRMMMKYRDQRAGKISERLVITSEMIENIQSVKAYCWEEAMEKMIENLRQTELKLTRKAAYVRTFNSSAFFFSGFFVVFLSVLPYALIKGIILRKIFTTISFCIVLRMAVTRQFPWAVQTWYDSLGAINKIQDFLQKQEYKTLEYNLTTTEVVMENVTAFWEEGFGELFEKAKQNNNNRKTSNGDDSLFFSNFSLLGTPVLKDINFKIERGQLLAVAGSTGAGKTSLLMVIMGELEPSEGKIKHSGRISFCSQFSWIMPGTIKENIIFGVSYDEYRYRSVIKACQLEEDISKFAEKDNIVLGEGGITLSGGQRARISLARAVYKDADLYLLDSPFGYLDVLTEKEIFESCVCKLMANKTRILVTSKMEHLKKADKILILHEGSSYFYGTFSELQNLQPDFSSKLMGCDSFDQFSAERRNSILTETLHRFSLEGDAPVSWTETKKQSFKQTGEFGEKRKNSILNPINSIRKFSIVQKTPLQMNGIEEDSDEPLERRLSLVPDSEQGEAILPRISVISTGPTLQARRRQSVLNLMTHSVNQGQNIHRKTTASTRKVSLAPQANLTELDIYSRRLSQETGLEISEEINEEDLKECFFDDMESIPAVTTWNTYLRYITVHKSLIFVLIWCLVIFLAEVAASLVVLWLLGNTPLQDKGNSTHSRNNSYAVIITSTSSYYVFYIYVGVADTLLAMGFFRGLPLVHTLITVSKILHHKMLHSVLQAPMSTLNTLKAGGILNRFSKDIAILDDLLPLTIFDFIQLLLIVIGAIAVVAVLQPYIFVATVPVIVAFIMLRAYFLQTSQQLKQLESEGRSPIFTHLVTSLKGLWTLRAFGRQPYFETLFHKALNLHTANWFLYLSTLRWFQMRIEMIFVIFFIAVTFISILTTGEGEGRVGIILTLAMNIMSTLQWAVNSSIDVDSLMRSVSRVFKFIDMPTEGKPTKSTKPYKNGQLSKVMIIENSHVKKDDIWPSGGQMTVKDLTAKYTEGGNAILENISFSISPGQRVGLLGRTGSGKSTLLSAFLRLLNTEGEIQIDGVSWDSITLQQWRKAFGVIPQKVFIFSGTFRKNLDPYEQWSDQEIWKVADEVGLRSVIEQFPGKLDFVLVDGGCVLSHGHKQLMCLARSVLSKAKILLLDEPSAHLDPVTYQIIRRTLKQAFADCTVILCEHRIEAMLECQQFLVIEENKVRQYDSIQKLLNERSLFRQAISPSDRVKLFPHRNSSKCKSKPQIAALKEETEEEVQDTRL
Summary of the method: (§2)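 Relaxation assay: PKA-preactivated channels in 2 mM ATP at −30 mV exposed to test compound through a fast three-barrel perfusion system (dead time ∼30 ms). Current decay after sudden removal of 3 µM compound fitted with a single exponential to give relaxation time constant τ.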

WT-mCFTR = WT-mCFTR (Mus musculus, UniProt P26361); assay: Inside-out patch-clamp of CFTR currents in transfected CHO cells; format: cell-based; conditions: 2 mM ATP
Summary of the method: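 Mouse CFTR expressed in CHO cells; inside-out patches. Phosphorylated channels opened by 2 mM ATP before the potentiator was applied (one potentiator at 200 nM). 5 µM CFTRinh-172 added at the end of each recording for baseline.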

N1138Y/G551D-CFTR = N1138Y/G551D-CFTR (Homo sapiens, UniProt P13569, G551D/N1138Y); assay: Inside-out patch-clamp of CFTR currents in transfected CHO cells; format: cell-based
Summary of the method: as §1

T360A-CFTR = T360A-CFTR (Homo sapiens, UniProt P13569, T360A); assay: as above; format: cell-based
Summary of the method: as §1

S1141R/G551D-CFTR = S1141R/G551D-CFTR (Homo sapiens, UniProt P13569, G551D/S1141R); assay: as above; format: cell-based
Summary of the method: as §1

S1149A-CFTR = S1149A-CFTR (Homo sapiens, UniProt P13569, S1149A); assay: as above; format: cell-based
S1149A-CFTR, sequence (P13569 whole entry S1149A): as the sequence (P13569 whole entry Y304T, the tested form may be a part) above, with T304Y, S1149A counted along it
Summary of the method: as §1

Y304A-CFTR = Y304A-CFTR (Homo sapiens, UniProt P13569, Y304A); assay: Inside-out patch-clamp of CFTR currents in transfected CHO cells; format: cell-based
Summary of the method: as §2

D924N-CFTR = D924N-CFTR (Homo sapiens, UniProt P13569, D924N); assay: Inside-out patch-clamp of CFTR currents in transfected CHO cells; format: cell-based
Summary of the method: as §1

D993A-CFTR = D993A-CFTR (Homo sapiens, UniProt P13569, D993A); assay: as above; format: cell-based
D993A-CFTR, sequence (P13569 whole entry D993A): as the sequence (P13569 whole entry Y304T, the tested form may be a part) above, with T304Y, D993A counted along it
Summary of the method: as §1

F304Y-mCFTR = F304Y-mCFTR (Mus musculus, UniProt P26361, F304Y); assay: as above; format: cell-based
Summary of the method: as §1

G551D-CFTR [1] = biological target: T1, G551D-CFTR (Homo sapiens, UniProt P13569, G551D); assay: as above; format: cell-based
Summary of the method: as §1

N1138F/G551D-CFTR = N1138F/G551D-CFTR (Homo sapiens, UniProt P13569, G551D/N1138F); assay: as above; format: cell-based
Summary of the method: as §1

G551D-CFTR [2] = biological target: T1, G551D-CFTR; conditions: ref Yeh et al., 2017, cited from earlier work
R347C-CFTR = R347C-CFTR (Homo sapiens, UniProt P13569, R347C); assay: Inside-out patch-clamp of CFTR currents in transfected CHO cells; format: cell-based
Summary of the method: (§3)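 Channels in ATP exposed to test compound at pH 7.4; percent change of mean current scored. Perfusate then switched to pH 5.5, with or without prior compound exposure at pH 7.4. Fold increase taken as peak current at pH 5.5 divided by mean current at pH 7.4.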

[3] = biological target: R347D-CFTR (ΔR-CFTR background) (Homo sapiens, UniProt P13569, R347D); assay: as above; format: cell-based; conditions: pH 7.4
Summary of the method: as §3

[4] = CHO, read-out: Efficacy (% increase) of currents by GLPG1837

CC1(C)Cc2c(sc(NC(=O)c3ccn[nH]3)c2C(N)=O)C(C)(C)O1 [GLPG1837, N-(3-carbamoyl-5,5,7,7-tetramethyl-5,7-dihydro-4H-thieno[2,3-c]pyran-2-yl)-lH-pyrazole-5-carboxamide]
EC50 (WT zCFTR (zWT)): 3900 ± 1700 nM | EC50 (S1141K/G551D-CFTR): 260 ± 20 nM | ΔΔG (S1141K/G551D-CFTR; GLPG1837, vs G551D): 1.26 kcal/mol | EC50 (S263A-CFTR): 270 ± 50 nM | Emax (S263A-CFTR; [4]): 148 ± 18% | ΔΔG (S263A-CFTR; GLPG1837, vs WT): -0.022 kcal/mol | EC50 (S364A-CFTR): 180 ± 10 nM | Emax (S364A-CFTR; [4]): 126 ± 5% | Decrease of apparent affinity for GLPG1837 vs WT-CFTR (D924A-CFTR): ≥ 10 fold | EC50 (D924A-CFTR): > 3000 nM | Potentiating effect of GLPG1837 (D924A-CFTR; 3 µM GLPG1837, microscopic recording): barely discerned any potentiating effects | ΔΔG (D924A-CFTR; GLPG1837, −RTln(EC50 mutant/EC50 WT)): <-1.45 kcal/mol | EC50 (F236A-CFTR): 340 ± 140 nM | Emax (F236A-CFTR; [4]): 81 ± 14% | ΔΔG (F236A-CFTR; GLPG1837, vs WT): -0.16 kcal/mol | EC50 (F931A-CFTR): 1140 ± 260 nM | Emax (F931A-CFTR; [4]): 83 ± 12% | EC50 (Y304T-CFTR): > 3000 nM | Emax (Y304T-CFTR; [4]): > 101% | ΔΔG (Y304T-CFTR; GLPG1837, vs WT): <-1.45 kcal/mol | Relaxation time constant upon removal of GLPG1837 (Y304T-CFTR; mean, n = 5): 4.7 ± 0.8 s and < 5 s | Potentiation of currents by GLPG1837 (WT-mCFTR): does not potentiate | EC50 (N1138Y/G551D-CFTR): 400 ± 100 nM | ΔΔG (N1138Y/G551D-CFTR; GLPG1837, vs G551D): 1.01 kcal/mol | EC50 (T360A-CFTR): 120 ± 10 nM | Emax (T360A-CFTR; [4]): 120 ± 38% | ΔΔG (T360A-CFTR; GLPG1837, vs WT): 0.459 kcal/mol | EC50 (S1141R/G551D-CFTR): 510 ± 130 nM | ΔΔG (S1141R/G551D-CFTR; GLPG1837, vs G551D): 0.863 kcal/mol | EC50 (S1149A-CFTR): 160 ± 30 nM | Emax (S1149A-CFTR; [4]): 139 ± 36% | ΔΔG (S1149A-CFTR; GLPG1837, vs WT): 0.287 kcal/mol | EC50 (Y304A-CFTR): > 3000 nM | Emax (Y304A-CFTR; [4]): > 80% | ΔΔG (Y304A-CFTR; GLPG1837, vs WT): <-1.45 kcal/mol | Relaxation time constant upon removal of GLPG1837 (Y304A-CFTR; mean, n = 5): 3.6 ± 1.0 s and < 5 s | EC50 (D924N-CFTR): 2290 ± 780 nM | ΔΔG (D924N-CFTR; GLPG1837, vs WT): -1.29 kcal/mol | Efficacy (% increase) of currents by GLPG1837 (D924N-CFTR; maximal percent increase): 464 ± 73% | EC50 (D993A-CFTR): 360 ± 40 nM | Emax (D993A-CFTR; [4]): 283 ± 47% | ΔΔG (D993A-CFTR; GLPG1837, vs WT): -0.194 kcal/mol | EC50 (F304Y-mCFTR): 680 ± 180 nM | Potentiation of currents by GLPG1837 (F304Y-mCFTR): restores the potentiating effects; also recorded: Potentiation | EC50 (G551D-CFTR [1]): 2190 ± 330 nM | EC50 (N1138F/G551D-CFTR): 160 ± 50 nM | Emax (N1138F/G551D-CFTR; [4]): 666 ± 131% | ΔΔG (N1138F/G551D-CFTR; GLPG1837, vs G551D): 1.55 kcal/mol | Maximal fold increase of currents by GLPG1837 relative to WT-CFTR (G551D-CFTR [2]; greater than WT-CFTR): 20 fold | Apparent affinity for GLPG1837 relative to WT-CFTR (G551D-CFTR [2]; lower than on WT-CFTR): 10 fold | Effect of GLPG1837 on currents (R347C-CFTR; pH 5.5): effectively potentiates | Percent of inhibition of currents by GLPG1837 (R347C-CFTR; pH 7.4): 16 ± 3% | Effect of GLPG1837 on currents [3]: no effect
